PostGolgi yeast: growth inhibition of a yeast mutant, post-Golgi transport screen; post-Golgi transport phenotypic cell assay; inhibition, % at 10 µM; 98,000 compounds, 0.9% hits; AID 739;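 also: yeast cells grown in 1536-well plates; yeast grown about 18 h at 30C before absorbance read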
Ecoli tolC: growth inhibitors of E. coli BW25113 tolC mutant; OD615; 65,000 compounds, 2.2% hits; AID 573; growth inhibition, % at 10 µM (by protocol);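 active = growth inhibition at or above a cutoff equal to the mean over every tested compound plus 3 SD, cut at about 60% in these data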;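 also: growth measured after 20 h incubation at 37 °C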
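Test system: E. coli BW25113 ΔtolC::kan bacteria | Medium: Kanamycin-containing LB broth (50 µg/mL) | Dosing: One dose of 10 µM final | Times: 20 h incubation with compound, 37 °C | Detection: Optical density read at 615 nm | Read-out basis: Percent growth inhibition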
Ecoli WT expand: blocks growth of wild type E. coli BW25113 | 98,000 compounds, 0.15% hits | AID 710 | OD600 absorbance | growth inhibition, % at 100 µM;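 active = growth inhibition above about 50% at one test dose, limit read from the data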;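 also: growth measured after 20 h incubation at 37 °C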
EphB4 ephrin blk: blocks human EphB4 binding to ephrin-B2; 97,000 compounds, 0.15% hits; P54760; EphB4 LBD / TNYL-RAW-Alexa532 peptide, fluorescence polarization; inhibition, % at 7 µM;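 active = inhibition above the screen-wide mean inhibition plus 3 SD, cut at about 15% in these data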;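 also: 0% = DMSO wells and 100% = excess unlabeled TNYL-RAW peptide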
Target sequence (P54760 whole entry, looked up, the tested form may be a part): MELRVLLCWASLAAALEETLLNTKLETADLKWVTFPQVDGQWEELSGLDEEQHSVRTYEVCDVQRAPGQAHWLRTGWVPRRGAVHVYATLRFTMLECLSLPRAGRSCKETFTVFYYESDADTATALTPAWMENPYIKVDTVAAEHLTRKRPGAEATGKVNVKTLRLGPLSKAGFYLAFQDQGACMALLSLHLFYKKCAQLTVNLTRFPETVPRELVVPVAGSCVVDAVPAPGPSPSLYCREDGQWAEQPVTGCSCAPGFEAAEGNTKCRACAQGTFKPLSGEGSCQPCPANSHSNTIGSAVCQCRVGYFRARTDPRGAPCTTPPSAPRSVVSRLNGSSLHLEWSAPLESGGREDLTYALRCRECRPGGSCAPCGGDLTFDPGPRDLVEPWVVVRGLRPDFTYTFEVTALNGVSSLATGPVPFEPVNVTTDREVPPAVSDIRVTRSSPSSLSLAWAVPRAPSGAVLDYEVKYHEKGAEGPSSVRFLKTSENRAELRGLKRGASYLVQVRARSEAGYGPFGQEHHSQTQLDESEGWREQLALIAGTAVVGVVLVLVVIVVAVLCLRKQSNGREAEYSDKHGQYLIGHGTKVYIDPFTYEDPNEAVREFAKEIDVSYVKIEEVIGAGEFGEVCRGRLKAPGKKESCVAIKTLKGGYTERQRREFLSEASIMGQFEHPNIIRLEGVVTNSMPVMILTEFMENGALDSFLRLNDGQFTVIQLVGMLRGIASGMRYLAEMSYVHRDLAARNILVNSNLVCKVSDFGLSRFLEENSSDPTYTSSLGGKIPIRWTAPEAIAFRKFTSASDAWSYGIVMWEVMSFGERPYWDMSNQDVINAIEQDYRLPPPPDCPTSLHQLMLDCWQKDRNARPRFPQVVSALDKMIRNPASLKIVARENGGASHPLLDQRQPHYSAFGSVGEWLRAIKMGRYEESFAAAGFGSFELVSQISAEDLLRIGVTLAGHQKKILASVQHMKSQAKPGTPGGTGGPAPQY
PostGolgi ctrl: yeast control strain growth, post-Golgi counter-screen; efflux-deficient yeast background strain, growth absorbance A615, 16 h; inhibition, % at 10 µM; 98,000 compounds, 5% hits; AID 738
The depositor's hits bear a star; . = no result shown. An excerpt weighted towards active compounds, which were near 6% of everything screened. Rule as the data show it, unless noted: active = inhibition above about 30%; inactive = the rest.

SMILES	PostGolgi yeast	Ecoli tolC	Ecoli WT expand	EphB4 ephrin blk	PostGolgi ctrl
Cn1cnnc1SCC(=O)Nc1ccc2nc(SCc3ccccc3F)sc2c1	-3	.	-8	-2	16
CC(Nc1ccc(Br)cn1)c1cc(Cl)ccc1O (centres undefined)	-3	100*	20	-4	31*
O=C(Nc1nnc(N2CCCCCC2)s1)c1cc(-c2ccc(Br)cc2)on1	-6	17	-7	-5	9
COc1ccc(-c2nnc(NC(=O)c3ccccc3C)o2)cc1	.	100*	.	.	.
CC(C)CCNC(=O)CN(Cc1cccs1)C(=O)CCC(=O)Nc1nccs1	2	.	0	9	0
Cc1ccc(/C=N/n2c(-c3cccs3)n[nH]c2=S)cc1	-10	.	-8	-9	33*
COc1ccccc1CO/N=C/NC(=O)c1c(OC)ccnc1Oc1ccc(F)cc1	-29	.	-11	-1	51*
Cc1ccc(NC(=O)CSc2nnc(CCNC(=O)OC(C)(C)C)o2)c(C)c1	-2	.	3	-5	35*
COc1ccc(CNC(=O)COC(=O)c2cnccn2)cc1	1	.	3	0	6
O=c1[nH]c(SCc2ccccc2Cl)nc2c1cnn2-c1ccccc1	-13	11	-6	.	42*
COc1ccc(C(=O)COc2ccccc2N2C(=O)C3C4C=CC(C4)C3C2=O)cc1 (centres undefined)	0	.	1	-2	-2
Cc1cc2ncn(/N=C/c3ccc([N+](=O)[O-])o3)c2cc1C	7	.	7	9	52*
CC1CCCN(CC(O)CN)C1 (centres undefined)	.	.	.	10	.
CC(Cc1cccs1)NC(=O)Nc1ccc(Cl)c(Cl)c1 (centres undefined)	-4	.	20	0	69*
c1ccc(CN2CCN(c3nc(-c4ccccc4)nc(-n4ccnc4)n3)CC2)cc1	48*	65*	-5	-1	77*
CN(Cc1ccccc1)c1ncnc2c1cnn2-c1ccccc1	6	92*	-15	-5	28
CS(=O)(=O)N1CCC(C(=O)c2cccc(Cl)c2)CC1	3	-9	1	6	1
O=S1(=O)Nc2c(ccc3cccnc23)-c2ccccc21	85*	100*	80*	.	72*
CCOC(=O)C(C)Sc1nc2c(c(=O)[nH]c(=O)n2C)n1Cc1ccc(Cl)cc1 (centres undefined)	3	23	1	.	32*
COc1ccc(OCC(O)Cn2c(=N)n(Cc3ccccc3)c3ccccc32)cc1 (centres undefined)	1	66*	25	6	-4
CCCCOCCCn1c(-c2ccco2)nc2nc3ccccc3nc21	11	43	6	3	17
O=c1c2c(nc3cc(-c4cccc(Cl)c4)[nH]n13)CCC2	17	.	3	9	-8
COc1ccc(OC)c(-n2c(C)ccc2-c2ccc(S(C)(=O)=O)cc2)c1	0	.	-18	-3	8
CCOC(=O)C1CN(c2cc3c(cc2F)c(=O)c(C(=O)O)cn3CC)OC1C(=O)OCC (centres undefined)	3	98*	10	8	-1
N#CC1=C(N)NC(SCc2ccc(Br)cc2)=C(C#N)C12CCCCC2	.	.	.	6	.
SMILES	PostGolgi yeast	Ecoli tolC	Ecoli WT expand	EphB4 ephrin blk	PostGolgi ctrl
CCOC(=O)C1CCN(Cc2cn[nH]c2-c2ccc(C)cc2)CC1	17	92*	11	-1	-10
COc1ccc(-c2nc3oc4cc(OC)ccc4c(=O)c3c(=O)n2Cc2ccco2)cc1	6	95*	-14	-7	17
CCOC(=O)c1cnc(-n2nc(C)cc2C)nc1NCCc1ccccc1	6	100*	2	6	39*
CCOC(=O)c1c(C)[nH]c(C(=O)COC(=O)c2ccc(N3CCCC3=O)cc2)c1C	-6	-11	-1	1	-4
CCC(c1nnnn1Cc1ccccc1)N(Cc1ccco1)Cc1cc2cc(OC)ccc2[nH]c1=O (centres undefined)	0	22	-6	-4	41*
Cc1ccccc1S(=O)(=O)Cc1ccc(C(=O)N2CC(C)CC(C)C2)o1 (centres undefined)	8	19	2	0	19
CCC(C)n1c(NC(=O)c2ccccc2)c(C#N)c2nc3ccccc3nc21 (centres undefined)	.	.	.	-10	.
Cc1ccc(NC(=O)CN(C)S(=O)(=O)c2cccc3nsnc23)cc1C	3	19	-5	4	4
O=C(CN1CCC(C(O)(c2ccccc2)c2ccccc2)CC1)Nc1cc(Cl)ccc1Cl	8	.	-13	0	37*
CCOc1ccc(Nc2cc(C)nc(-n3nc(C)cc3C)n2)cc1	12	72*	10	-8	19
Cc1nn(-c2ccccc2)c(Cl)c1C(=O)Nc1nnc(C2CCCC2)s1	-4	100*	-22	.	4
O=CNc1ccc(S(=O)(=O)NCc2ccccc2)cc1	-10	.	3	11	4
COc1ccc(CNC(=O)COC(=O)C2=COCCO2)cc1	37*	.	1	6	10
CCn1c(SCC(=O)Nc2oc(-c3ccccc3)c(-c3ccccc3)c2C#N)nnc1-c1cc(OC)cc(OC)c1	-4	.	-17	9	0
CCCn1nnc(NC(=O)c2cccc(OCc3ccccc3)c2)n1	-6	.	-2	-3	11
CC1OC2(OC1C)C(=O)Nc1ccccc12 (centres undefined)	3	.	8	4	2
O=C1c2ccccc2C(=O)N1CSc1ncccn1	-2	-12	1	.	-3
CC(C)COC(=O)NCCCOC(=O)Nc1ccccc1	7	8	1	-1	6
O=C(Nc1nc2ccccc2n1CCOc1ccccc1)c1ccco1	-7	-8	-2	-8	7
COC(=O)c1cccc(-n2nnnc2SCC(=O)Nc2nc3c(s2)CCCC3)c1	1	84*	-5	6	28
CC(=O)/C=C1/SC(CC(=O)O)C(=O)N1c1ccccc1 (centres undefined)	.	.	.	-4	.
COc1ccc(C2=CSC3=C(C(=O)c4cccc(S(=O)(=O)N(C)C)c4)CCN23)cc1	-4	.	4	4	-2
Cc1nc2ccccc2cc1OCc1ccccc1	7	.	-2	-7	12
O=C(COC(=O)c1cccnc1Cl)c1ccccc1	.	.	-3	-5	32*
Cc1cccc(N2CCN(C(=O)C3CCCCC3)CC2)c1C	13	25	3	-4	34*
Cc1cc(C)c(NC(=O)COc2ccccc2C(=O)Nc2ccc3c(c2)oc2ccccc23)c(C)c1	-7	.	-13	4	-5
Cc1ccc(C(=O)NCc2occc2C(=O)O)o1	34*	-8	-5	4	-3
Cc1cccc(C)c1OCC(=O)Nc1cccc(-c2nnc(-c3ccccc3)o2)c1	15	-4	-17	-4	18
